Measured values: ChEMBL document CHEMBL1122206, “Use of adenine nucleotide derivatives to assess the potential of exo-active-site-directed reagents as species- or isozyme-specific enzyme inactivators. 5. Interactions of adenosine 5'-triphosphate derivatives with rat pyruvate kinases, Escherichia coli thymidine kinase, and yeast and rat …” (1982)

Columns and labels:
[1] = molecular target: T1, Hexokinase-3 (Rattus norvegicus) (UniProt P27926); test: Time dependent inhibition of Hexokinase type III activity after 6 h, at 22 degrees celsius, at 5 mM
T1 sequence (whole entry): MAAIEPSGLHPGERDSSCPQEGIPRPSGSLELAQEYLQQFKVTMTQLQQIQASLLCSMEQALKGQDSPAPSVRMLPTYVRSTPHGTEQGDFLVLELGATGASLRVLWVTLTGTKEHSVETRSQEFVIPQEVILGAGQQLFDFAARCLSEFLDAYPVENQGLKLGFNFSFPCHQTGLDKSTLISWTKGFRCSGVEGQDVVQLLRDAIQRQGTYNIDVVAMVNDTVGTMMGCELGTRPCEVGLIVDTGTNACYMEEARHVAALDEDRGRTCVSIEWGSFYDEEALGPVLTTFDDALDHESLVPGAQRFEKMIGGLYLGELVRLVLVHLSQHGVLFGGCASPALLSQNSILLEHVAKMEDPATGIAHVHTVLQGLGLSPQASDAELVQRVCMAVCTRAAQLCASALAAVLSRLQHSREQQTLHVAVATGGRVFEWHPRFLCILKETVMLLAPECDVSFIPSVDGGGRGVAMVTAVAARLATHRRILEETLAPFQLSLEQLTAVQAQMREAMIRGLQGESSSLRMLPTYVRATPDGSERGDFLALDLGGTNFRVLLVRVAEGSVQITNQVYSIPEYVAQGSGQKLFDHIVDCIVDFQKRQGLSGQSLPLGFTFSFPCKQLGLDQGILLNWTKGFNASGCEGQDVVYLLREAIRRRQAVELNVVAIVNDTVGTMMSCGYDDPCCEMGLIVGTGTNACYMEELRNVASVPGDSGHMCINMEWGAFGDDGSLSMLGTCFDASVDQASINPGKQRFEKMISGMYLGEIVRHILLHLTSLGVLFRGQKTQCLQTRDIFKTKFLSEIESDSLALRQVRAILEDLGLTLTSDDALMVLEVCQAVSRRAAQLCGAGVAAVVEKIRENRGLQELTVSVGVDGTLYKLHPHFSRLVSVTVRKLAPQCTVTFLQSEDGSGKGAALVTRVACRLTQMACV

[2] = molecular target: T2, Hexokinase-1 (Rattus norvegicus) (UniProt P05708); test: Substrate activity for rat hexokinase I as 1:1 Mg complex at 5.0 mM
T2 sequence (whole entry): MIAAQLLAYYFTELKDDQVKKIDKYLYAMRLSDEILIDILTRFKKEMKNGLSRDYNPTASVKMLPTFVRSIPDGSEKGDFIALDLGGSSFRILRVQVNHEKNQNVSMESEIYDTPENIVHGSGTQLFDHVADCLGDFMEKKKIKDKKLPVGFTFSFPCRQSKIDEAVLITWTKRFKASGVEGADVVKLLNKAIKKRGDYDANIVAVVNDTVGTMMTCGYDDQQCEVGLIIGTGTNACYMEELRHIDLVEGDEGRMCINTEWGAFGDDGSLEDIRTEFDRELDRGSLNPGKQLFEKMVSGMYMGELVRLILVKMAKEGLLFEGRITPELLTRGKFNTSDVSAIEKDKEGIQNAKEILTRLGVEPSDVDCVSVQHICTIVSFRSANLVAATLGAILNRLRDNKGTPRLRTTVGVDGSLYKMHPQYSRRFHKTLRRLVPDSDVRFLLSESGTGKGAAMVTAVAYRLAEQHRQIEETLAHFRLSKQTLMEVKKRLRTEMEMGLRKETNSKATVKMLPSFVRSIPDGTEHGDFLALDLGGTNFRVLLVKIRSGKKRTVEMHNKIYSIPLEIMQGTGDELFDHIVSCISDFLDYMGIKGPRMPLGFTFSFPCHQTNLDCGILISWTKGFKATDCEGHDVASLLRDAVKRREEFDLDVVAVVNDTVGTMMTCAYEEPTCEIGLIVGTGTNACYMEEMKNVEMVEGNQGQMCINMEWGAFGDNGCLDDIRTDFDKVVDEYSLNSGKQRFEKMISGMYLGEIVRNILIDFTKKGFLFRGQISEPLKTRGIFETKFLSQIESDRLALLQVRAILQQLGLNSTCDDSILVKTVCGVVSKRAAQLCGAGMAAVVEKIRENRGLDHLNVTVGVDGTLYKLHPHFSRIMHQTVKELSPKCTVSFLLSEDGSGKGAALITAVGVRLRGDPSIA
Outline: (§1)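 Hexokinase activity read at 22 °C as A340 change, coupled to glucose-6-phosphate dehydrogenase, in 0.05 M Tris-HCl pH 7.6 with 6.6 mM MgCl2, 10 mM α-D-glucose and 0.93 mM NADP. Donor was 5.0 mM MgATP derivative (1:1 Mg complex) in place of ATP. Yeast HK was isoelectric-focused. Rat HK I and III came from electrofocused liver extract, HK II from dialysed muscle extract.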

[3] = Compound was tested for substrate constants with rat hexokinase. Maximal velocity Vmax was reported
Outline: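 Rat HK I and HK III came from liver extract of an adult male Sprague-Dawley rat and were separated by electrofocusing and dialysed; HK II was dialysed muscle extract. The coupled assay ran at 22 °C in 0.05 M Tris-HCl pH 7.6 with 6.6 mM MgCl2, 10 mM glucose, 0.93 mM NADP and G6P dehydrogenase, read at 340 nm. Constants came from linear double-reciprocal plots.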

[4] = molecular target: T1, Hexokinase-3 (Rattus norvegicus); test: Substrate activity for rat hexokinase III as 1:1 Mg complex at 5.0 mM
Outline: as §1

[5] = Substrate concentration for half maximal velocity was reported for rat hexokinase III
Outline: (§2)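 Coupled glucose-6-phosphate dehydrogenase/NADP assay: A340 rate at 22 °C in 0.05 M Tris-HCl pH 7.6 with 6.6 mM MgCl2, 10 mM α-D-glucose and 0.93 mM NADP, nucleotide varied. KM was taken from linear double-reciprocal plots. Rat HK I and III came from electrofocused, dialysed liver extract, HK II from dialysed muscle extract, and yeast HK was isoelectric-focused.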

[6] = Substrate concentration for half maximal velocity was reported for rat hexokinase I
Outline: as §2

Saccharomyces cerevisiae = test: Compound was tested for time dependent inhibition of hexokinase activity after 6 hr, at 0 degrees celsius, with 10 mM ATP derivative in yeast hexokinase

Molecule `Nc1ncnc2c1ncn2[C@@H]1O[C@H](COP(=O)(O)OP(=O)(O)OP(=O)(O)O)[C@@H](O)[C@H]1O` has an inhibition [1] of 0%, a Relative velocity [2] of 1 and a Vmax [3] of 100%. The Relative velocity [4] was 1, the Km [5] was 910 µM and the Km [6] was 440 µM. The inhibition (Saccharomyces cerevisiae) was 0%.
